Experimental findings from ChEMBL document CHEMBL1759990, “Synthesis and SAR of novel quinazolines as potent and brain-penetrant c-jun N-terminal kinase (JNK) inhibitors” (Bioorg Med Chem Lett, 2011) are described below.

pIC50: −log10 of the molar value.

The target of series [1] is Mitogen-activated protein kinase 10 (Homo sapiens, UniProt P53779). Put plainly: Inhibition of JNK3 by HRTF. The essentials:
(§1)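 HTRF kinase assay with final concentrations of 0.1 nM JNK1 or 0.3 nM JNK3, 0.4 nM biotinylated-ATF2 substrate and 1 mM ATP. Phospho-Thr71-ATF-2 was detected with a Europium-cryptate anti-phospho-Thr71-ATF-2 antibody, with streptavidin-allophycocyanin-XL as acceptor. A 10-point dose-response was run in duplicate and fit to a four-parameter logistic. JNK3 values are means of four or more experiments; JNK1 values are means of two or more.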

Series [2] can be described thus: Drug level in mouse plasma at 10 mg/kg, ip after 2 hrs. Type of series: ADME, organism-based. More on the design: dose 10 mg/kg, route intraperitoneal. The following applies: read-out: Drug uptake. The method in brief:
(§2)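 Mouse dosed at 10 mg/kg ip. Brain and plasma concentrations (µM) were measured at 2 h.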

A short description of series [3]: Drug level in mouse brain at 10 mg/kg, ip after 2 hrs. Type of series: ADME, organism-based. Details: dose 10 mg/kg, route intraperitoneal. Conditions: read-out: Drug uptake. The essentials: as §2
Series [4] concerns the target Mitogen-activated protein kinase 8 (Homo sapiens, UniProt P45983). Put plainly: Inhibition of JNK1 by HRTF. The essentials:
as §1

In series [5] the test system is Rattus norvegicus. Put plainly: Half life in rat at 1 mg/kg, iv. Conditions: in vivo. Type of series: ADME, organism-based. Details: dose 1 mg/kg, route intravenous.
The nature of series [6]: Volume of distribution in rat at 1 mg/kg, iv. Format: ADME, organism-based. More on the design: dose 1 mg/kg, route intravenous. Conditions: in vivo.
Series [7] can be described thus: AUC in rat at 2 mg/kg, po. Format: ADME, organism-based. More on the design: dose 2 mg/kg, route oral. The following applies: plasma.
Series [8] is described as follows: Cmax in rat at 2 mg/kg, po. Type of series: ADME, organism-based. More on the design: dose 2 mg/kg, route oral. Conditions: in vivo.
In series [9] the test system is Rattus norvegicus. Put plainly: Oral bioavailability in rat at 2 mg/kg. Conditions: in vivo. Format: ADME, organism-based.

Sequence of Mitogen-activated protein kinase 8 (P45983 whole entry): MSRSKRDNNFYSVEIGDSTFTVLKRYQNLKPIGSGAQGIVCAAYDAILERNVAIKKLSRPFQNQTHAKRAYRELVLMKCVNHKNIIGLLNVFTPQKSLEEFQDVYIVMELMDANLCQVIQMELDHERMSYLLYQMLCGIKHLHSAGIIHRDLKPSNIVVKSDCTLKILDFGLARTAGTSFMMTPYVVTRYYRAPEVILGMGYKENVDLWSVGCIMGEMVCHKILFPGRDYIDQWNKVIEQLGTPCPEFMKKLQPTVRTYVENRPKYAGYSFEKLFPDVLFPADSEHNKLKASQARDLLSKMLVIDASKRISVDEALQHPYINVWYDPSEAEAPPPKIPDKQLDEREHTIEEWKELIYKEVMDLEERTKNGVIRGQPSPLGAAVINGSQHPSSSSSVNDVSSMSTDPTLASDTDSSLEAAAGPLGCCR
Sequence of Mitogen-activated protein kinase 10 (P53779 whole entry): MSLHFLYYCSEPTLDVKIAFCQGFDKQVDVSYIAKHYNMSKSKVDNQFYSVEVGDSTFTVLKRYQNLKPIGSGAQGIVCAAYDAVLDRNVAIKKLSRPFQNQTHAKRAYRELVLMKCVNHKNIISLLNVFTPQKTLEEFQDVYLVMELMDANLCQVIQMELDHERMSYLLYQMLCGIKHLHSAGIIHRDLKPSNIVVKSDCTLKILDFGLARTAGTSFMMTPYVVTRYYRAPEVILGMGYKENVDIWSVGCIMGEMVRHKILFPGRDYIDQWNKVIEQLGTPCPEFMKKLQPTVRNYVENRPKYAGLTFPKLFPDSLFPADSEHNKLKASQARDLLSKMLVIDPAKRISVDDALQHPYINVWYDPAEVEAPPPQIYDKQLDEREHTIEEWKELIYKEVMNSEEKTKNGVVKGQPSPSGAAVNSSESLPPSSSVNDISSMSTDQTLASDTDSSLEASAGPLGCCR

Consider `Cc1ccc(-c2ncn(-c3ccc(Nc4ncc5ccc(-c6cn[nH]c6)cc5n4)cc3)n2)cn1`, for which, in series [1], the pIC50 (commonly the IC50 on a negative log10 scale, so that one unit is a factor of ten) was 7.30.

As for `Cc1ccc(-c2cccc3cnc(Nc4ccc(-n5cnc(C)n5)cc4)nc23)cn1`, in series [1], the pIC50 was 7.52. The concentration at 2 h in [2] worked out at 2.31 µM; in series [3], 0.23 µM.

On to `c1cc(-n2cnc(N3CCOCC3)n2)ccc1Nc1ncc2ccc(-c3cn[nH]c3)cc2n1`, for which the pIC50 in [1] was 7.30; in [4] it was 7.40. Also, the concentration at 2 h in [2] was 42.9 µM; in series [3] it was 1.31 µM.

As for `Cn1cc(-c2ccc3cnc(Nc4ccc(-n5cnc(-c6ccccn6)n5)cc4)nc3c2)cn1`, the pIC50 in series [1] is 7.22; in series [4] it was 7.00. The results for the concentration at 2 h in [2] and in series [3] were 13.1 µM and 1.37 µM, respectively.

For `COc1ccc(-c2cccc3cnc(Nc4ccc(-n5cnc(N6CCOCC6)n5)cc4)nc23)cc1F`, the results for the pIC50 in series [1] and in series [4] were 7.15 and 7.05, respectively. Besides, the concentration at 2 h in series [2] was 6.1 µM; in [3], 1.5 µM.

In series [1], `Cn1cc(-c2ccc3cnc(Nc4ccc(-n5cnc(N6CCOCC6)n5)cc4)nc3c2C2CC2)cn1` had a pIC50 of 7.70. The concentration at 2 h in series [2] worked out at 10.6 µM; in [3] it was 5 µM.

Take `Cn1cc(-c2cccc3cnc(Nc4ccc(-n5cnc(N6CCOCC6)n5)cc4)nc23)cn1`: the pIC50 in series [1] was 7.70; in [4], 8.00. The concentration at 2 h in series [2] is 2.2 µM; in series [3], 0.23 µM.

`Cc1ccc(-c2cccc3cnc(Nc4ccc(F)cc4)nc23)cn1` had a pIC50 in series [1] of 6.77.

`Cc1ccc(-c2cccc3cnc(N[C@H]4CC[C@@H](C(=O)N5CCCC5)CC4)nc23)cn1` showed a pIC50 in series [1] of 7.52.

For the compound `Cc1ccc(-c2cccc3cnc(NC4CCC(O)CC4)nc23)cn1` (stereo not given), the pIC50 in [1] is 7.30.

For `c1cc(-n2cnc(N3CCOCC3)n2)ccc1Nc1ncc2ccc(N3CCOCC3)cc2n1`, the pIC50 in [1] is 5.36.

In series [1], `Cn1cc(-c2ccc3cnc(Nc4ccc(-n5cnc(N6CCOCC6)n5)cc4)nc3c2-c2cnn(C)c2)cn1` had a pIC50 of 8.05. Moreover, the concentration at 2 h in [2] worked out at 6.3 µM; in series [3], 0.22 µM.

`Cc1ccc(-c2cccc3cnc(Nc4ccc5c(c4)OCO5)nc23)cn1` showed a pIC50 in series [1] of 7.22. The concentration at 2 h in series [2] amounted to 0.78 µM; in series [3], 1.06 µM.

As for `c1cc(-n2cnc(N3CCOCC3)n2)ccc1Nc1ncc2ccc(-c3cnoc3)cc2n1`, in series [1], the pIC50 is 6.15.

For the compound `Cc1c(-c2cnn(C)c2)ccc2cnc(Nc3ccc(-n4cnc(N5CCOCC5)n4)cc3)nc12`, the pIC50 in [1] is 8.00. Also, the concentration at 2 h in series [2] came out at 7.4 µM; in [3], 7.6 µM.

Consider `c1cc(-c2nccs2)c2nc(Nc3ccc(-n4cnc(N5CCOCC5)n4)cc3)ncc2c1`, for which the results for the pIC50 in series [1] and in series [4] were 8.15 and 7.52, respectively.

Compound `c1ccc(-c2ccc3cnc(Nc4ccc(-n5cnc(N6CCOCC6)n5)cc4)nc3c2)cc1` showed a pIC50 in series [1] of less than 4.70.

`Cc1ccc(-c2cccc3cnc(Nc4ccc(-n5cnc(N6CCOCC6)n5)cc4)nc23)cn1` showed a pIC50 in series [1] of 7.52. Besides, the concentration at 2 h in series [2] turned out to be 2.7 µM; in series [3], 0.15 µM.

Regarding `Cc1ncn(-c2ccc(Nc3ncc4cccc(-c5nccs5)c4n3)cc2)n1`, the pIC50 was 7.70 in series [1] and 8.00 in series [4]. For the same compound, the concentration at 2 h in series [2] worked out at 5 µM; in series [3], 4.5 µM.

In the case of `c1ccc(-c2cccc3cnc(Nc4ccc(-n5cnc(N6CCOCC6)n5)cc4)nc23)cc1`, the results for the pIC50 in series [1] and in series [4] were 7.22 and 7.30, respectively. The concentration at 2 h in [2] worked out at 5.2 µM; in series [3] it was 12.7 µM.

As to `Cc1ccc(-c2cccc3cnc(Nc4ccc(C(=O)N5CCOCC5)cc4)nc23)cn1`, the pIC50 in [1] is 7.05.

In [1], `COc1ccc(-c2cccc3cnc(Nc4ccc(-n5cnc(C)n5)cc4)nc23)cc1F` showed a pIC50 of 7.10. In addition, the concentration at 2 h amounted to 10.3 µM in series [2] and 7.6 µM in series [3].

For the compound `Cn1cc(-c2ccc3cnc(Nc4ccc(-n5cnc(N6CCOCC6)n5)cc4)nc3c2-c2ccccc2)cn1`, the pIC50 in [1] was 8.00. For the same compound, the concentration at 2 h was 6.4 µM in series [2] and 1.1 µM in [3].

As to `Cn1cc(-c2ccc3cnc(Nc4ccc(-n5cnc(N6CCOCC6)n5)cc4)nc3c2Cl)cn1`, the pIC50 in series [1] is 7.40. In addition, the concentration at 2 h in series [2] is 10.4 µM; in series [3], 8.3 µM. Further, the t1/2 with Rattus norvegicus [5] was determined as 3 h. For the same compound, the Vd (in general, the apparent volume that relates the amount in the body to the concentration in plasma or blood) in [6] stood at 1.4 L/kg. In addition, in [7], the AUC (as a rule, the area under the concentration-time curve, a measure of exposure) was 2.3 µM·h. Also, the peak level in series [8] (Cmax) was 0.3 µM. This compound had a F in the series on Rattus norvegicus [9] of 19%.

In the case of `Cn1cc(-c2ccc3cnc(Nc4ccc(-n5cnc(N6CCOCC6)n5)cc4)nc3c2)cn1`, the pIC50 in series [1] was 7.05; in series [4] it was 7.30. The figures for the concentration at 2 h in [2] and in series [3] were 17.8 µM and 7.17 µM, respectively. The same compound showed a t1/2 in the series with Rattus norvegicus [5] of 3 h. The Vd in [6] came to 0.8 L/kg. In series [7], this compound had an AUC of 6.3 µM·h. In addition, the highest level in series [8] (Cmax) was 0.7 µM. The F with Rattus norvegicus [9] is 28%.

Take `c1cncc(-c2ccc3cnc(Nc4ccc(-n5cnc(N6CCOCC6)n5)cc4)nc3c2)c1`: in [1], the pIC50 is 6.68. Also, the concentration at 2 h in series [2] was 26.7 µM; in series [3], 8.1 µM.

Take `CC(C)n1cc(-c2ccc3cnc(Nc4ccc(-n5cnc(N6CCOCC6)n5)cc4)nc3c2Cl)cn1`: the pIC50 in series [1] was 7.20. Moreover, the figures for the concentration at 2 h in series [2] and in series [3] were 4.3 µM and 7.2 µM, respectively.

`Cc1ccc(-c2ccc3cnc(Nc4ccc(-n5cnc(N6CCOCC6)n5)cc4)nc3c2)cn1` gave a pIC50 in [1] of 6.14.

`COc1ccc(-c2cccc3cnc(Nc4ccc(-n5cnc(-c6ccccn6)n5)cc4)nc23)cc1F` had a pIC50 in [1] of 7.05.

Take `Cn1cc(-c2ccc3cnc(Nc4ccc(-n5cnc(N6CCOCC6)n5)cc4)nc3c2C(F)(F)F)cn1`: the pIC50 in series [1] was 6.72. The concentration at 2 h in [2] turned out to be 8.3 µM; in [3], 5.6 µM.

`COc1c(-c2cnn(C)c2)ccc2cnc(Nc3ccc(-n4cnc(N5CCOCC5)n4)cc3)nc12`: the pIC50 in series [1] was 8.40. Besides, the concentration at 2 h stood at 9.4 µM in [2] and 4.9 µM in series [3]. This compound also returned a F with Rattus norvegicus [9] of 8%.
